An excerpt weighted towards active compounds, which were near 3.5% of everything screened.
RGS4 block – inhibitors of human RGS4. P49798. HEK293 M3R/RGS4 inducible, Fluo-4 calcium flux; hits give high values; triggered by carbachol at its EC20. B-score at 10 µM. actives 0.45% (n = 310,000);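 active = B-score, a plate-corrected calcium signal, over three deviations above library mean, with baseline fluorescence within five deviations of library mean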;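 also: RGS4 expression induced by doxycycline in cells with stable M3 receptor; B-score is computed from the integrated fluorescence ratio over baseline after carbachol; higher B-score means a larger calcium signal and so more RGS4 inhibition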
Target sequence (P49798 whole entry, looked up): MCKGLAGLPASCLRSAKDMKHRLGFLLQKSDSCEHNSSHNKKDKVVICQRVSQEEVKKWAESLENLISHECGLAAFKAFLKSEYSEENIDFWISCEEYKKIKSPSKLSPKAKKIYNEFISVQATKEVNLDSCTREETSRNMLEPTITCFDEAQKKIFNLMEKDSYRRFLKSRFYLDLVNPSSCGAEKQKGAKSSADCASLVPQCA
MrgX1 PAM – allosterically activates human MrgX1 receptor signaling. B-score at 10 µM. Q96LB2. actives 0.63% (n = 310,000). MrgX1-HEK293, Fluo-4 calcium flux, FDSS; hits give high values. AID 588675;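 active = plate-corrected calcium response at least 3 library SD above typical, normal starting fluorescence, not activating the receptor alone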;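 also: compound read alongside a low EC10 to EC30 dose of BAM8-22 agonist; peak minus trough fluorescence over baseline measured at the second addition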
Target sequence (Q96LB2 whole entry, looked up): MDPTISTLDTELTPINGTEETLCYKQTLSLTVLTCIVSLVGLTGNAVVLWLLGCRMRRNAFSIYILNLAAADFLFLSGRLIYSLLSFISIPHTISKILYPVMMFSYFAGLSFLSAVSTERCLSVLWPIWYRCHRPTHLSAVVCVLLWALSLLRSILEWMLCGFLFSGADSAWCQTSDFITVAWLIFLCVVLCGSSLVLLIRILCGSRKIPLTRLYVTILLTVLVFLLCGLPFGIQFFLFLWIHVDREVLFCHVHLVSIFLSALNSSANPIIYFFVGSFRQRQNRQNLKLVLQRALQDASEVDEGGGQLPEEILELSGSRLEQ
MrgX1 ag – human MrgX1 receptor agonism, primary screen. actives 0.44% (n = 310,000). B-score at 10 µM. Q96LB2. MrgX1-HEK293 cells, Fluo-4 calcium fluorescence, agonist mode; hits give high values;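 active = calcium response B-score plate-corrected fluorescence ratio at least 3 library SD, with starting fluorescence B-score inside 5 SD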
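times = overnight plating, then 30 min 37 °C plus 30 min room-temperature dye loading | assay system = stable human MrgX1 HEK293 cell line | input = fifteen thousand cells per well | signal = kinetic calcium dye fluorescence, Fluo-4 NW | dosing = compound delivered in addition one of three | read-out = B-scored fluorescence response ratio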
RGS4 pot – potentiators or activators of RGS4; actives 0.92% (n = 310,000); B-score at 10 µM; AID 463111; HEK293 M3R/inducible RGS4, carbachol calcium flux Fluo4; hits give low values;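 active = B-score of the integrated calcium signal more than 4 SD below the library mean, with starting fluorescence not abnormally high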;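 also: negative B-score means reduced calcium response which marks RGS4 activation or potentiation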
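Assay system: HEK293 FlpIn-TREx cells, stable M3R, doxycycline-inducible RGS4 / Probe or stimulus: carbachol, ECmax concentration / Times: overnight RGS4 induction, 30 min dye load 37 °C, 20 min compound RT / Signal: kinetic calcium fluorescence imaging with Fluo4-AM dye, 2 µM / Measure: Agonist-evoked peak-minus-minimum fluorescence over baseline, integrated ratio, B score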
MrgX1 antag – human MrgX1 receptor antagonism, primary screen. MRGX1-HEK293 calcium flux, Fluo-4, BAM8-22 antagonism; hits give low values. B-score at 10 µM. actives 1.3% (n = 310,000);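 active = calcium-response B-score plate-corrected more than 3 library SD below zero, starting fluorescence within 5 deviations, no agonist response on first addition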;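 also: peak minus trough fluorescence over baseline after final BAM8-22 challenge near maximal dose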
MrgX1 ag confirm – confirmation of human MrgX1 receptor agonists. shares compounds with MrgX1 ag. MrgX1-HEK293, Fluo-4 calcium fluorescence, FDSS. activation, % at 10 µM. actives 78% (n = 600);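 active = calcium signal rise, corrected for plate position, at least 3 library SD high, with starting brightness within 5 such deviations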; also: reference of the scale not given here
HEK293 Ca flux – activity in parental HEK293 cells lacking MrgX1; shares compounds with MrgX1 antag; Fluo-4 calcium fluorescence, FDSS; fluorescence ratio F(max-min)/F0 at 10 µM; actives 2% (n = 4,000); AID 624111;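 active = duplicate-averaged calcium fluorescence ratio at least three times the standard deviation of buffer wells, a nonspecific response in parental cells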
HEK293 Ca counter – counter-screen for MrgX1 allosteric activators: effect in parental HEK293 cells; shares compounds with MrgX1 antag; parental HEK293 calcium flux, Fluo-4 fluorescence ratio; hits give high values; actives 0.4% (n = 4,000); fluorescence ratio F(max-min)/F0 at 10 µM;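 active = calcium fluorescence ratio, averaged over duplicates, at least 3 SD of the buffer-well ratio, meaning a nonspecific response in receptor-free cells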;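 also: untransfected parental HEK293 lacking MrgX1 used as counterscreen for MrgX1 allosteric activators; fluorescence change taken during the second addition on a kinetic imager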
HEK293 Ca cntr2 – MrgX1 activator counter-screen hit in parental HEK293 cells; shares compounds with MrgX1 antag; actives 8.7% (n = 4,000); AID 624115; fluorescence ratio F(max-min)/F0 at 10 µM; Fluo-4 calcium fluorescence (FDSS); hits give high values;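 active = calcium fluorescence ratio at least three times the spread of buffer wells, meaning a non-specific response in parental cells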
Starred values were filed as active, the others as inactive; i = inactive; · = no result shown.

SMILES	RGS4 block	MrgX1 PAM	MrgX1 ag	RGS4 pot	MrgX1 antag	MrgX1 ag confirm	HEK293 Ca flux	HEK293 Ca counter	HEK293 Ca cntr2
C[C@H]1CN=C(Nc2ccccc2)N1CC1CCCCC1	i	i	i	i	i	·	·	·	·
Cc1cc(C)nc(/N=C(\N)Nc2cccc(OCc3ccccc3)c2)n1	i	i	153*	i	i	523%*	i	i	100*
O=C(c1ccc([N+](=O)[O-])cc1)N(Cc1ccc(Br)cc1)N1C(=O)CCCC1=O	i	i	71*	i	i	521%*	i	i	96*
O=C(CC1CCCCC1)c1c(O)c2ccccc2oc1=O	i	i	87*	i	i	428%*	i	i	92*
Cc1ccc(-c2nn(-c3ccccc3)cc2CSC(=N)N)cc1	i	i	43*	i	i	182%*	i	i	i
Cn1c(N)c(C(=O)COC(=O)c2ncc(Cl)c(Cl)c2Cl)c(=O)n(C)c1=O	i	i	i	i	i	·	·	·	·
Cc1cc(N2CCCCC2)nc(NCc2ccccc2)n1	i	i	83*	i	i	340%*	i	i	i
CC1CN(C(=O)COc2coc(CN3CCc4ccccc4C3)cc2=O)CC(C)O1 (stereo not given)	i	i	i	i	i	·	·	·	·
O=C(NCCc1nnc2ccc(N3CCCC3)nn12)c1ccccc1	i	i	i	i	i	·	·	·	·
O=c1[nH][nH]c(-c2ccccc2)c1C=Nc1ccc(OC(F)(F)F)cc1	i	i	33*	i	i	184%*	i	i	i
O=C1Cc2ccccc2Sc2c(OCCN3CCCCC3)cccc21	i	i	27*	i	i	203%*	i	i	i
COc1ccccc1NS(=O)(=O)c1ccc(C)c(C(N)=O)c1	i	i	i	i	i	·	·	·	·
Cc1nc2cc(C(=O)O)ccc2n1-c1ccccc1	i	i	i	i	i	·	·	·	·
CSc1nnc(C)c(/C=C/Nc2ccc(F)cc2)n1	i	i	30*	i	i	152%*	i	i	i
Cc1ccc(C(=O)Nc2cccc(C(=O)NCc3ccccc3)c2)o1	i	i	i	i	i	·	·	·	·
CN(c1ccccc1)c1nc(N2CCCC2)nc(-n2ccnc2)n1	i	i	48*	i	i	171%*	i	i	51*
O=C(O)c1ccc(-c2ccc(/C=c3/sc4nc5ccccc5n4c3=O)o2)cc1Cl	i	i	81*	i	i	465%*	0.13*	i	104*
CCOC(=O)/C(C#N)=C/c1cccc([N+](=O)[O-])c1	i	i	i	i	i	·	·	·	·
CC(NCCCOc1cccc2ccccc12)c1ccccc1 (stereo not given)	i	i	i	i	i	·	·	·	·
O=C(Nc1cccn(Cc2c(Cl)cccc2Cl)c1=O)c1c(Cl)cccc1Cl	i	i	i	i	i	·	·	·	·
CN(C)S(=O)(=O)c1ccc(NC(=O)CCCNC(=O)c2ccc(Cl)cc2)cc1	i	i	i	i	i	·	·	·	·
COc1ccc2[nH]c(=O)c(CN(Cc3ccccc3)Cc3nnnn3CC3CCCO3)cc2c1 (stereo not given)	i	i	i	i	i	·	·	·	·
Cc1cc(C)nc(/N=C(\N)Nc2ccc(OCCC(C)C)cc2)n1	i	i	118*	i	i	599%*	i	i	124*
NCC12CC3CC(C1)CC(c1ccc(Cl)cc1)(C3)C2	i	i	34*	-7.2*	i	135%*	i	i	i
ClCc1nc2ccccc2c2ccccc12	i	i	44*	i	i	88%*	i	i	i
SMILES	RGS4 block	MrgX1 PAM	MrgX1 ag	RGS4 pot	MrgX1 antag	MrgX1 ag confirm	HEK293 Ca flux	HEK293 Ca counter	HEK293 Ca cntr2
COc1cc(C(=O)NNC(=S)NC(=O)c2ccccc2C)cc(OC)c1OC	i	i	120*	i	i	362%*	i	i	89*
CCCCS(=O)(=O)Nc1ccc2c(c1)ncn2C1CCCCC1	i	i	35*	i	i	214%*	i	i	51*
CC(=O)c1ccc(N/N=C(/C(N)=O)C2=NC(C)(C)Cc3ccccc32)cc1	i	i	i	i	i	·	·	·	·
CC1(c2ccc(OC(F)F)cc2)NC(=O)N(CC(=O)c2ccc3c(c2)OCO3)C1=O (stereo not given)	i	i	35*	i	i	176%*	i	i	55*
Cc1ccc(C(=O)NCc2ccc3c(c2)OCO3)o1	i	i	i	i	i	·	·	·	·
Cc1oc2cc(O)ccc2c(=O)c1-c1nncn1-c1ccccc1	i	i	30*	i	i	i	i	i	i
CC(=O)[C@H]1CC[C@H]2[C@@H]3CCC4=CC(=O)CC[C@]4(C)[C@H]3[C@H](O)C[C@]12C	i	i	i	i	i	·	·	·	·
O=C(COc1ccc([N+](=O)[O-])cc1)Nc1cccc2nsnc12	i	i	i	i	i	·	·	·	·
CC(C)OC(=O)CN1C(=O)S/C(=C/c2ccc(N3CCCCC3)o2)C1=O	i	i	64*	i	i	i	0.079*	i	i
CCOc1ccc2[nH]c3c(=O)n(CCc4ccc(OC)cc4)cnc3c2c1	i	i	i	i	i	·	·	·	·
Cc1ccc(CS(=O)Cc2ccc(C(=O)NCc3ccccc3Br)o2)cc1 (stereo not given)	i	i	i	i	i	·	·	·	·
CCOC(=O)C1=C(CC)Nc2ccccc2N=C1NC(=O)CCNC(C)=O	i	i	i	i	i	·	·	·	·
c1ccc2c(c1)nc(Nc1ccc3c(c1)OCO3)c1nnnn12	i	i	30*	i	i	207%*	i	i	i
O=C(C1=C(O)C(=O)N(Cc2ccco2)C1c1ccccc1F)c1cccs1 (stereo not given)	i	i	i	i	i	·	·	·	·
O=C(c1ccc2c(=O)n3c(nc2c1)CCCCC3)N1CCN(c2ccccc2)CC1	i	i	i	i	i	·	·	·	·
Cc1[nH]nc(-c2ccc(O)cc2O)c1Oc1ccccc1	i	i	28*	i	i	179%*	i	i	i

High-throughput results as filed in PubChem BioAssay.
